The inhibition is the change of the read-out against control, counted positive when it falls.

The test system of series [1] is Candida albicans. Briefly: Anti-adherence activity against Candida albicans serotype B assessed as fungal adhesion to human BECs at 13.8 mM co- incubated for 90 mins with yeast cells and BECs by crystal violet staning based microscopic method relative to control. It is filed as functional. The following applies: 1.5 h. An outline of the steps: (§1)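 Yeast (C. albicans MEN, stationary phase, washed, 1 × 10^8 per mL in PBS) were co-incubated with volunteer BECs at 50:1, with compound present, in 2 mL at 30 °C and 200 rpm for 90 min. Unattached yeast were removed on a 30 μm membrane with two PBS washes. Cells were heat-fixed and stained with crystal violet, and adherent yeast on 200 BECs were counted microscopically. PBS control. Three independent occasions; mean ± SEM.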

Series [2] relates to Candida albicans. Briefly: Anti-adherence activity against Candida albicans serotype B assessed as reduction in fungal adhesion to human BECs at 13.8 mM preincubated with yeast cells for 90 mins followed by twice washout with PBS followed by BECs addition by crystal violet staning based microscopic method relative to control. It is filed as functional. The following applies: 1.5 h. An outline of the steps: (§2)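 Pre-treatment (exclusion) format. Stationary-phase C. albicans MEN in PBS were incubated with compound for 90 min, washed twice with PBS, and resuspended in 1 mL PBS. They were then mixed 50:1 with volunteer BECs for 90 min at 30 °C and 200 rpm. After 30 μm membrane filtration and crystal violet staining, yeast attached to 200 BECs were counted. PBS control. Three independent occasions; mean ± SEM.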

For series [3], the system named is Candida albicans. Put plainly: Anti-adherence activity against Candida albicans serotype B assessed as displacement of adhered yeast cells on BECs at 13.8 mM incubated for 90 mins after preincubation of yeast cells with BECs by crystal violet staning based microscopic method relative to PBS control after second filtration. It is filed as functional, organism-based. Summed up:
(§3)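 C. albicans MEN (serotype B, corneal clinical isolate) was grown overnight to stationary phase in YEPD at 30 °C and 200 rpm, washed, and resuspended in PBS at 1 × 10^8 cells per mL. Buccal epithelial cells were scraped from healthy volunteers, washed, and held at 5 × 10^5 per mL. Yeast and BECs (50:1) were co-incubated first. The BECs with adherent yeast were collected on a 30 μm polycarbonate membrane, then re-incubated with compound for 90 min. Yeast on 200 BECs were counted after crystal violet staining. Control 1 was PBS. Control 2 was the PBS-treated count after the second filtration, to account for physical detachment. Three independent occasions; mean ± SEM.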

Series [4] in a line: Toxicity against Candid albicans serotype B assessed as reduction in fungal growth at 0.0133 to 3.4 mM. The following applies: candida albicans, 3400 µM; dose 0.0133-3.4 mM.
Series [5] has as its system Candida albicans. Put plainly: Anti-adherence activity against Candida albicans serotype B assessed as displacement of adhered yeast cells on BECs at 13.8 mM incubated for 90 mins after preincubation of yeast cells with BECs by crystal violet staning based microscopic method relative to PBS control. It is filed as functional, organism-based. An outline of the steps:
as §3

Series [6] concerns Candida albicans. Put plainly: Anti-adherence activity against Candida albicans serotype B assessed as reduction in yeast adhesion to human BECs at 13.8 mM preincubated for 90 mins with BECs followed by twice washout with PBS followed by yeast cells addition by crystal violet staning based microscopic method relative to control. The class given is functional. The conditions noted are these: 1.5 h. Summed up:
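Reverse exclusion format. Buccal epithelial cells were pre-treated with compound at 13.8 mM before exposure to the yeast (C. albicans MEN, stationary phase, in PBS). Adherence was measured by membrane filtration, crystal violet staining, and microscopic counting of yeast on 200 BECs. Three independent occasions; mean ± SEM.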

For series [7], the system named is Candida albicans. Briefly: Anti-adherence activity against Candida albicans serotype B assessed as fungal adhesion to human BECs at 138 uM co-incubated for 90 mins with yeast cells and BECs by crystal violet staning based microscopic method relative to control. It is filed as functional. The following applies: 1.5 h. Summed up: as §1
Series [8] deals with Candida albicans. Put plainly: Anti-adherence activity against Candida albicans serotype B assessed as displacement of adhered yeast cells on BECs at 138 uM incubated for 90 mins after preincubation of yeast cells with BECs by crystal violet staning based microscopic method relative to PBS control after second filtration. It is filed as functional, organism-based. An outline of the steps: as §3

For series [9], the system named is Candida albicans. Put plainly: Anti-adherence activity against Candida albicans serotype B assessed as fungal adhesion to human BECs at 1.38 mM co-incubated for 90 mins with yeast cells and BECs by crystal violet staning based microscopic method relative to control. The class given is functional. The conditions noted are these: 1.5 h. An outline of the steps: as §1

The test system of series [10] is Candida albicans. Briefly: Anti-adherence activity against Candida albicans serotype B assessed as displacement of adhered yeast cells on human BECs at 138 uM incubated for 90 mins after preincubation of yeast cells with BECs by crystal violet staning based microscopic method relative to PBS control. The class given is functional, organism-based. Summed up: as §3

Series [11] deals with Candida albicans. Put plainly: Anti-adherence activity against Candida albicans serotype B assessed as reduction in fungal adhesion to human BECs at 0.138 to 1.38 mM preincubated with yeast cells for 90 mins followed by twice washout with PBS followed by BECs addition by crystal violet staning based microscopic method relative to control. The class given is functional. The following applies: dose mM 0.138-1.38, 1.5 h. An outline of the steps:
as §2

As for `O=C(NCc1cn([C@@H]2O[C@H](CO)[C@H](O)[C@H](O)[C@H]2O)nn1)[C@@H]1[C@H](C(=O)NCc2cn([C@@H]3O[C@H](CO)[C@H](O)[C@H](O)[C@H]3O)nn2)[C@@H]2C=C[C@H]1C2`, the “Fungal adhesion relative to control” value in the series with Candida albicans [1] was 61%. For the same compound, the inhibition at 13800 µM in the series on Candida albicans [2] was found to be 65%. Moreover, the inhibition stood at 34% in the series on Candida albicans [3] and 45% in the series on Candida albicans [5]. Moreover, the Activity entry in series [4] is on record as “Non-Toxic”.

On to `O=c1c(NCc2cn([C@@H]3O[C@H](CO)[C@H](O[C@@H]4O[C@H](CO)[C@H](O)[C@H](O)[C@H]4O)[C@H](O)[C@H]3O)nn2)c(NCc2cn([C@@H]3O[C@H](CO)[C@H](O[C@@H]4O[C@H](CO)[C@H](O)[C@H](O)[C@H]4O)[C@H](O)[C@H]3O)nn2)c1=O`, for which, in the series on Candida albicans [1], the “Fungal adhesion relative to control” value turned out to be 64%. Moreover, the inhibition at 13800 µM is 34% in the series with Candida albicans [2] and 15% in the series with Candida albicans [6]. Also, the inhibition in the series with Candida albicans [3] amounted to 25%; in the series on Candida albicans [5], 39%.

As to `CCC(=O)Nc1cc(C(=O)NCc2cn([C@@H]3O[C@H](CO)[C@H](O)[C@H](O)[C@H]3O)nn2)cc(C(=O)NCc2cn([C@@H]3O[C@H](CO)[C@H](O)[C@H](O)[C@H]3O)nn2)c1`, the values for the Activity (with Candida albicans [7]; in the series with Candida albicans [9]; in series [4]) were 65%, 74% and “Non-Toxic”, respectively. Also, the “Fungal adhesion relative to control” value in the series on Candida albicans [1] is 59%. Also, the inhibition at 13800 µM with Candida albicans [2] turned out to be 42%; in the series on Candida albicans [6] it was 22%. For the same compound, the inhibition in the series with Candida albicans [8] was determined as 36%; in the series on Candida albicans [3] it was 31%; with Candida albicans [10], 56%; with Candida albicans [5], 42%.

For `O=C(NCc1cn([C@@H]2O[C@H](CO)[C@H](O)[C@H](O)[C@H]2O)nn1)c1ccc(C(=O)NCc2cn([C@@H]3O[C@H](CO)[C@H](O)[C@H](O)[C@H]3O)nn2)cc1`, the Activity is reported as 56% in the series with Candida albicans [7], 74% in the series with Candida albicans [9] and “Non-Toxic” in [4]. For the same compound, in the series with Candida albicans [1], the “Fungal adhesion relative to control” value turned out to be 38%. Moreover, in the series on Candida albicans [11], the “inhibition (INH)” value is listed as “<=61%”. The inhibition at 13800 µM in the series with Candida albicans [2] came to 33.5%. Besides, the inhibition was 48% in the series on Candida albicans [8] and 63% in the series with Candida albicans [10].

Regarding `O=c1c(NCc2cn([C@@H]3O[C@H](CO)[C@H](O)[C@H](O)[C@H]3O)nn2)c(NCc2cn([C@@H]3O[C@H](CO)[C@H](O)[C@H](O)[C@H]3O)nn2)c1=O`, in the series with Candida albicans [1], the “Fungal adhesion relative to control” value was 83%. Further, the figures for the inhibition at 13800 µM in the series on Candida albicans [2] and with Candida albicans [6] were 27% and 12%, respectively. Further, in [4], the Activity entry is listed as “Non-Toxic”.

On to `O=c1c(NCc2cn(CCO[C@@H]3O[C@H](CO)[C@H](O)[C@H](O)[C@H]3O)nn2)c(NCc2cn(CCO[C@@H]3O[C@H](CO)[C@H](O)[C@H](O)[C@H]3O)nn2)c1=O`, for which, in the series with Candida albicans [1], the “Fungal adhesion relative to control” value stood at 69%. Besides, the inhibition at 13800 µM in the series with Candida albicans [2] was 33%; with Candida albicans [6], 19%. Further, the inhibition in the series with Candida albicans [3] is 21%; with Candida albicans [5] it was 35%. Further, the Activity result in series [4] is listed as “Non-Toxic”.

`O=C1[C@@H]2[C@H](C(=O)N1Cc1cn([C@@H]3O[C@H](CO)[C@H](O)[C@H](O)[C@H]3O)nn1)[C@@H]1C=C[C@H]2C1`: in the series with Candida albicans [1], the “Fungal adhesion relative to control” value is 83%. Moreover, in the series with Candida albicans [2], the inhibition at 13800 µM stood at 43%. Moreover, the figures for the inhibition in the series with Candida albicans [3] and with Candida albicans [5] were 7% and 23%, respectively.

As to `O=C(NCc1cn([C@@H]2O[C@H](CO)[C@H](O)[C@H](O)[C@H]2O)nn1)[C@H]1[C@H](C(=O)NCc2cn([C@@H]3O[C@H](CO)[C@H](O)[C@H](O)[C@H]3O)nn2)[C@H]2C=C[C@@H]1C2`, the “Fungal adhesion relative to control” value in the series with Candida albicans [1] was determined as 62%. Further, in the series with Candida albicans [2], the inhibition at 13800 µM came to 46%. The results for the inhibition with Candida albicans [3] and in the series on Candida albicans [5] were 7% and 23%, respectively.

The record behind these values is ChEMBL document CHEMBL4699436, “Scaffold diversity for enhanced activity of glycosylated inhibitors of fungal adhesion” (RSC Med Chem, 2020).
